Data set [1] addresses T1, CYP4F2 (Homo sapiens, UniProt P78329).
T1 sequence (P78329 whole entry): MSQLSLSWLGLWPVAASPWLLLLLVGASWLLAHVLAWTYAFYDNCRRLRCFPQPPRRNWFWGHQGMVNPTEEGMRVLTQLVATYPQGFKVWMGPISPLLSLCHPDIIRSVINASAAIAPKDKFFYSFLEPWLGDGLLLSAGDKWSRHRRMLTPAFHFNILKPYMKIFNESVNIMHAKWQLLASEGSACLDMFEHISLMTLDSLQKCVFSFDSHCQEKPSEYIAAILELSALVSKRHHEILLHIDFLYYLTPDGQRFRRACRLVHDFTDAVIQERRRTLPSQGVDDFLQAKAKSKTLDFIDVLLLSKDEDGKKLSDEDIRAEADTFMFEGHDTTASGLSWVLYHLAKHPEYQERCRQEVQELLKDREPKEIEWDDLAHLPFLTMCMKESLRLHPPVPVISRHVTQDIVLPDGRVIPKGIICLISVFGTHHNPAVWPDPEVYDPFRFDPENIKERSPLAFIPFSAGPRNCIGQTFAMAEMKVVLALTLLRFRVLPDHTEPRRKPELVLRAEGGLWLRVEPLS
Put plainly: Inhibition of CYP4F2-mediated gamma-tocopherol metabolism in human HepG2/C3A cells at 20 nM preincubated for 4 hrs and continued for 48 hrs. The conditions noted are these: probe gamma-tocopherol. It counts as cell-based. The method in brief: (§1)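 Confluent HepG2/C3A monolayers pre-incubated 4 hr with inhibitor (ethanol stock) or ethanol vehicle. Medium then replaced with fresh medium containing γ-tocopherol, 25 µM final, plus inhibitor again. After 48 hr, medium analysed by GC-MS for 3'- and 5'-carboxychromanols, with d9-α-CEHC internal standard. Results given as percent inhibition, means and standard deviation.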

The target in data set [2] is T2, Cytochrome P450 3A4 (Homo sapiens, UniProt P08684). Briefly: Inhibition of CYP3A4 in human HepG2/C3A cells assessed as testosterone-6-hydroxylase activity. Format: ADME, cell-based. In a few lines:
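Confluent HepG2/C3A cultures pre-incubated 4 hr with inhibitor or ethanol control, then given 50 µM testosterone. After 48 hr, medium extracted with ethyl acetate and 6-hydroxytestosterone measured as its trimethylsilyl ether by GC-MS. Percent inhibition reported as means and standard deviation.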

Data set [3] concerns the target T3, Cytochrome P450 4F2 (Homo sapiens, UniProt P78329).
T3 sequence (P78329 whole entry): T1 sequence (P78329 whole entry)
Briefly: Inhibition of CYP4F2-mediated gamma-tocopherol metabolism in human HepG2/C3A cells preincubated for 4 hrs and continued for 48 hrs. Format: cell-based. Conditions: for Activity: human, hepg2/c3a, 48 h. In a few lines: as §1

Data set [4] concerns the target T3, Cytochrome P450 4F2. Briefly: Inhibition of CYP4F2-mediated gamma-tocopherol metabolism in human HepG2/C3A cells at 1 uM preincubated for 6 hrs and continued for 24 hrs. Format: cell-based. The method in brief: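 Confluent HepG2/C3A monolayers exposed to 1 µM inhibitor for 6 hr. Then incubated 24 hr in medium with 25 µM γ-tocopherol, inhibitor not replaced. Medium carboxychromanol metabolites measured by GC-MS against d9-α-CEHC internal standard.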

The subject of data set [5] is Mus musculus. Briefly: Enrichment in delta-tocopherol in FVB/N mouse liver assessed as doubling in delta-tocopherol/alpha-tocopherol ratio at 500 mg/kg in delta-tocopherol rich diet for 10 days. More on the design: dose 500 mg/kg. It counts as functional, organism-based.
Data set [6] relates to Mus musculus. Put plainly: Enrichment in delta-tocopherol in FVB/N mouse bile assessed as tripling in delta-tocopherol/alpha-tocopherol ratio at 500 mg/kg in delta-tocopherol rich diet for 10 days. It counts as functional, organism-based. Also noted: dose 500 mg/kg.
Data set [7] addresses T2, Cytochrome P450 3A4. Put plainly: Inhibition of human recombinant CYP3A4 expressed in insect cell microsome assessed as testosterone-6-hydroxylase activity at 4 uM after 60 mins. Format: ADME, microsomes. Conditions: recombinant enzyme, 1 h. The method in brief: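 Insect-cell microsomes expressing only recombinant human CYP3A4 (20 pmol P450) incubated 60 min with 200 µM testosterone, 1 mM NADPH and 0.25% BSA in […], pH 7.4, with or without inhibitor. Reaction stopped with cold ethanol and extracted with hexane/MTBE (7:1). 6-OH-testosterone expressed as nmol per nmol membrane cholesterol.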

The target in data set [8] is T1, CYP4F2. Put plainly: Inhibition of CYP4F2-mediated gamma-tocopherol metabolism in human HepG2/C3A cells at 1.0 uM preincubated for 4 hrs and continued for 48 hrs. It counts as cell-based. The conditions noted are these: probe gamma-tocopherol. In a few lines:
as §1

The source made the active and inactive calls. The rule behind the calls is not given here.

T2 sequence (P08684 whole entry): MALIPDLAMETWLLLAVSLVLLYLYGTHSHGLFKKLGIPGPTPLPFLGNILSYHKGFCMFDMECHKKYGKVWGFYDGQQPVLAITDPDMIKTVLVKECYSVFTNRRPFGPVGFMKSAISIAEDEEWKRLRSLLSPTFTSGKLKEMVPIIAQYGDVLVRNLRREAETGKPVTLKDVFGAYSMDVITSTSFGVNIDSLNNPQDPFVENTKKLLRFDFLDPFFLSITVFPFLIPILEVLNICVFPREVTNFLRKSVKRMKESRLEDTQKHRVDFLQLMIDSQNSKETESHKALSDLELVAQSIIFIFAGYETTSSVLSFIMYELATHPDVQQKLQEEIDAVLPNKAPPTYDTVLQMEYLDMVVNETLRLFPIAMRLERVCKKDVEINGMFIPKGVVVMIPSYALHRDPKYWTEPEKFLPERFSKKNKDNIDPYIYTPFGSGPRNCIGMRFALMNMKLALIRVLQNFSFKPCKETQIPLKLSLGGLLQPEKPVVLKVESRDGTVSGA

Take `Cc1c(C)c2c(c(C)c1O)CC[C@@](C)(CCCCCCCCCn1cncn1)O2`: the inhibition at 48 h, 0.02 µM against CYP4F2 [1] came out at 42%. Besides, the outcome at Cytochrome P450 3A4 [2] was Active.
As to `Cc1c(C)c2c(c(C)c1O)CC[C@@](C)(CCCCCCCCCn1nc3ccccc3n1)O2`, the Activity result at Cytochrome P450 4F2 [3] is given as “Not Active”.
In the case of `Cc1c(C)c2c(c(C)c1O)CC[C@@](C)(CCCCCCCCCn1nnc3ccccc31)O2`, the Activity result on Cytochrome P450 4F2 [3] is listed as “Not Active”.
For `Cc1c(C)c2c(c(C)c1O)CC[C@@](C)(CCCCCCCCCn1ccnc1)O2`, the IC50 at Cytochrome P450 4F2 [3] (read-out: ED50 (the source's name)) was 1 nM. Besides, the result at Cytochrome P450 4F2 [4] and on Cytochrome P450 3A4 [2] was Active. Moreover, the result in the data set on Mus musculus [5] and with Mus musculus [6] was Active. For the same compound, the “inhibition (INH)” value on Cytochrome P450 3A4 [7] was determined as 90%.
On CYP4F2 [8], `Cc1c(C)c2c(c(C)c1O)CC[C@@](C)(CCCCCCCCCn1ccnn1)O2` had an inhibition at 48 h, 1 µM of 36%. At Cytochrome P450 3A4 [2], the outcome was Active.
Regarding `Cc1c(C)c2c(c(C)c1O)CC[C@@](C)(CCCCCCCCCn1cnc3ccccc31)O2`, the Activity result on Cytochrome P450 4F2 [3] is recorded as “Not Active”.

As usually defined, the inhibition is how much of the control response was suppressed. Higher therefore signals strong suppression.
